# Test results as given in ChEMBL document CHEMBL3232887, “Propargyl-linked antifolates are dual inhibitors of Candida albicans and Candida glabrata” (J Med Chem, 2014).
# Active and inactive are the calls of the source. No cut-off for these calls is given here.
# Tested on: not listed separately
# Experiment: Inhibition of Candida glabrata DHFR using dihydrofolate as substrate preincubated for 5 mins followed by substrate addition in presence of NADPH
# Parameters: species or system Nakaseomyces glabratus
# Settings: not given
# How it was run: (§1)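 Racemic inhibitor from DMSO stock (<2% DMSO in assay) was preincubated 5 min with enzyme and 100 μM NADPH. NADPH consumption was followed at 340 nm for 1 min at 25 °C, in triplicate.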
row,SMILES,IC50 [nM]
1,CCc1nc(N)nc(N)c1C#CC(C)c1ccc(-c2ccccc2)cc1 (stereo unspecified),6
2,CCc1nc(N)nc(N)c1C#CC(C)c1ccc(-c2ccccc2)cc1OC (stereo unspecified),31
3,COc1cc(-c2ccccc2)cc(C(C)C#Cc2c(C)nc(N)nc2N)c1 (stereo unspecified),7.3
4,CCc1nc(N)nc(N)c1C#CC(C)c1ccc(-c2ccncc2)cc1OC (stereo unspecified),19
5,CCc1nc(N)nc(N)c1C#CC(C)c1cnc(-c2ccccc2)nc1 (stereo unspecified),22
6,CCc1nc(N)nc(N)c1C#CC(C)c1ccc(-c2ccc(C)cc2)nc1 (stereo unspecified),27
7,CCc1nc(N)nc(N)c1C#CC(C)c1ccc(-c2ccc(C)cc2)cc1OC (stereo unspecified),22
8,CCc1nc(N)nc(N)c1C#CC(C)c1ccc(-c2ccccc2)nc1 (stereo unspecified),23
9,COc1cc(C(C)C#Cc2c(C)nc(N)nc2N)c(OC)cc1-c1ccccc1 (stereo unspecified),8.2

# Target: T1, Dihydrofolate reductase (Candida albicans, UniProt P22906)
# T1 sequence (P22906 whole entry): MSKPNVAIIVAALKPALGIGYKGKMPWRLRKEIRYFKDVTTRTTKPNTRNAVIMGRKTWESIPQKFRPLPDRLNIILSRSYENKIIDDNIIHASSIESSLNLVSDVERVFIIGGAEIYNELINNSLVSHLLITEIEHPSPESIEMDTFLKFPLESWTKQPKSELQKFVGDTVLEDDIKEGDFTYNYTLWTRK
# Experiment: Inhibition of Candida albicans DHFR using dihydrofolate as substrate preincubated for 5 mins followed by substrate addition in presence of NADPH
# Settings: not given
# How it was run: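 Consumption of NADPH followed at 340 nm for 1 min at 25 °C. Buffer: 20 mM TES pH 7.0, 50 mM KCl, 10 mM 2-mercaptoethanol, 0.5 mM EDTA, 1 mg/mL BSA. Saturating 100 μM NADPH and 100 μM dihydrofolate, limiting enzyme. Racemic inhibitor was added from DMSO stocks at under 2% DMSO final. Triplicate runs.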
row,SMILES,IC50 [nM]
1,CCc1nc(N)nc(N)c1C#CC(C)c1ccc(-c2ccccc2)cc1 (stereo unspecified),23
2,CCc1nc(N)nc(N)c1C#CC(C)c1ccc(-c2ccccc2)cc1OC (stereo unspecified),49
3,COc1cc(-c2ccccc2)ccc1C(C)C#Cc1c(C)nc(N)nc1N (stereo unspecified),20
4,CCc1nc(N)nc(N)c1C#CC(C)c1ccc(-c2ccncc2)cc1OC (stereo unspecified),33
5,CCc1nc(N)nc(N)c1C#CC(C)c1ccc(-c2ccc(F)cc2)cc1OC (stereo unspecified),43
6,CCc1nc(N)nc(N)c1C#CC(C)c1ccc(-c2ccc(C)cc2)cc1OC (stereo unspecified),48
7,COc1cc(C(C)C#Cc2c(C)nc(N)nc2N)c(OC)cc1-c1ccccc1 (stereo unspecified),36

# Target: T2, Dihydrofolate reductase (Homo sapiens, UniProt P00374)
# T2 sequence (P00374 whole entry): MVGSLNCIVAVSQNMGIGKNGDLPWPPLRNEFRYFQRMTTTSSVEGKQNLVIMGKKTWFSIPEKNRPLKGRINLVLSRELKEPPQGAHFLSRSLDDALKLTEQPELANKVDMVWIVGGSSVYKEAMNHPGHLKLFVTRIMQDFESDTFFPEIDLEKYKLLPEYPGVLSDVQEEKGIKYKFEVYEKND
# Experiment: Inhibition of human DHFR using dihydrofolate as substrate preincubated for 5 mins followed by substrate addition in presence of NADPH
# Settings: not given
# How it was run: as §1
row,SMILES,IC50 [nM]
1,CCc1nc(N)nc(N)c1C#CC(C)c1ccc(-c2ccccc2)cc1 (stereo unspecified),174
2,CCc1nc(N)nc(N)c1C#CC(C)c1ccc(-c2ccccc2)cc1OC (stereo unspecified),172
3,COc1cc(-c2ccccc2)ccc1C(C)C#Cc1c(C)nc(N)nc1N (stereo unspecified),340
4,CCc1nc(N)nc(N)c1C#CC(C)c1ccc(-c2ccncc2)cc1OC (stereo unspecified),127
5,CCc1nc(N)nc(N)c1C#CC(C)c1ccc(-c2ccc(F)cc2)cc1OC (stereo unspecified),148
6,CCc1nc(N)nc(N)c1C#CC(C)c1ccc(-c2ccc(C)cc2)cc1OC (stereo unspecified),208
7,COc1cc(C(C)C#Cc2c(C)nc(N)nc2N)c(OC)cc1-c1ccccc1 (stereo unspecified),314

# Tested on: Candida albicans
# Experiment: Antifungal activity against Candida albicans NCCLS84 after 24 hrs by XTT assay
# Assay type: functional
# Settings: SC5314, 24 h, in the assay text read “SC5314” for “NCCLS84”
row,SMILES,MIC [µg/mL]
1,CCc1nc(N)nc(N)c1C#CC(C)c1ccc(-c2ccccc2)cc1 (stereo unspecified),7.5
2,CCc1nc(N)nc(N)c1C#CC(C)c1ccc(-c2ccccc2)cc1OC (stereo unspecified),6.3
3,COc1cc(-c2ccccc2)cc(C(C)C#Cc2c(C)nc(N)nc2N)c1 (stereo unspecified),23
4,COc1cc(-c2ccccc2)ccc1C(C)C#Cc1c(C)nc(N)nc1N (stereo unspecified),1.6
5,CCc1nc(N)nc(N)c1C#CC(C)c1ccc(-c2ccncc2)cc1OC (stereo unspecified),25
6,CCc1nc(N)nc(N)c1C#CC(C)c1ccc(-c2ccc(F)cc2)cc1OC (stereo unspecified),1.8
7,CCc1nc(N)nc(N)c1C#CC(C)c1cnc(-c2ccccc2)nc1 (stereo unspecified),0.19
8,CCc1nc(N)nc(N)c1C#CC(C)c1ccc(-c2ccc(C)cc2)nc1 (stereo unspecified),0.39
9,CCc1nc(N)nc(N)c1C#CC(C)c1ccc(-c2ccc(C)cc2)cc1OC (stereo unspecified),3.1
10,COc1cc(C(C)C#Cc2c(C)nc(N)nc2N)ccc1-c1ccccc1 (stereo unspecified),6.25
11,CCc1nc(N)nc(N)c1C#CC(C)c1cc(OC)cc(-c2ccncc2)c1 (stereo unspecified),25
12,CCc1nc(N)nc(N)c1C#CC(C)c1ccc(-c2ccccc2)nc1 (stereo unspecified),0.39
13,COc1cc(C(C)C#Cc2c(C)nc(N)nc2N)c(OC)cc1-c1ccccc1 (stereo unspecified),3.1

# Tested on: MCF10
# Experiment: Cytotoxicity against human MCF10 cells
# Assay type: cell-based
# Settings: not given
row,SMILES,IC50 [nM]
1,CCc1nc(N)nc(N)c1C#CC(C)c1ccc(-c2ccc(C#N)cc2)cc1OC (stereo unspecified),50000
2,CCc1nc(N)nc(N)c1C#CC(C)c1ccc(-c2ccccc2)cc1 (stereo unspecified),505000
3,CCc1nc(N)nc(N)c1C#CC(C)c1ccc(-c2ccc(C(=O)OC)cc2)cc1OC (stereo unspecified),96000
4,COc1cc(-c2ccccc2)ccc1C(C)C#Cc1c(C)nc(N)nc1N (stereo unspecified),74000
5,CCc1nc(N)nc(N)c1C#CC(C)c1ccc(-c2ccncc2)cc1OC (stereo unspecified),216000
6,CCc1nc(N)nc(N)c1C#CC(C)c1ccc(-c2ccc(O)cc2)cc1OC (stereo unspecified),148000
7,CCc1nc(N)nc(N)c1C#CC(C)c1ccc(-c2ccc(F)cc2)cc1OC (stereo unspecified),60000
8,CCc1nc(N)nc(N)c1C#CC(C)c1cnc(-c2ccccc2)nc1 (stereo unspecified),216000
9,COc1cc(C(C)C#Cc2c(C)nc(N)nc2N)ccc1-c1ccccc1 (stereo unspecified),80000
10,CCc1nc(N)nc(N)c1C#CC(C)c1ccc(-c2ccccc2)nc1 (stereo unspecified),148000

# Tested on: not listed separately
# Experiment: Selectivity ratio of IC50 for human DHFR to IC50 for Candida glabrata DHFR
# Settings: not given
row,SMILES,Ratio IC50
1,CCc1nc(N)nc(N)c1C#CC(C)c1ccc(-c2ccccc2)cc1OC (stereo unspecified),6
2,CCc1nc(N)nc(N)c1C#CC(C)c1ccc(-c2ccc(C)cc2)cc1OC (stereo unspecified),9

# Tested on: not listed separately
# Experiment: Selectivity ratio of IC50 for human DHFR to IC50 for Candida albicans DHFR
# Settings: not given
row,SMILES,Ratio IC50
1,CCc1nc(N)nc(N)c1C#CC(C)c1ccc(-c2ccccc2)cc1OC (stereo unspecified),4
2,CCc1nc(N)nc(N)c1C#CC(C)c1ccc(-c2ccc(C)cc2)cc1OC (stereo unspecified),4

# Tested on: not listed separately
# Experiment: Kinetic solubility of the compound in water after 30 mins by HPLC analysis in presence of 0.02% HPMC
# Assay type: physicochemical
# Settings: water with 0.02% HPMC; read-out: Kinetic_solubility
row,SMILES,solubility kinetic at 0.5 h [µg/mL]
1,COc1cc(-c2ccccc2)ccc1C(C)C#Cc1c(C)nc(N)nc1N (stereo unspecified),25

# Tested on: not listed separately
# Experiment: Kinetic solubility of the compound in water after 30 mins by HPLC analysis
# Assay type: physicochemical
# Settings: read-out: Kinetic_solubility
row,solubility kinetic at 0.5 h [µg/mL],SMILES
1,60,CCc1nc(N)nc(N)c1C#CC(C)c1cnc(-c2ccccc2)nc1 (stereo unspecified)
2,15,CCc1nc(N)nc(N)c1C#CC(C)c1ccc(-c2ccc(C)cc2)nc1 (stereo unspecified)
3,20,CCc1nc(N)nc(N)c1C#CC(C)c1ccc(-c2ccccc2)nc1 (stereo unspecified)

# Tested on: Candida albicans
# Experiment: Antifungal activity against Candida albicans NCCLS84 at 100 ug/ml after 24 hrs by XTT assay
# Assay type: functional, organism-based
# Settings: not given
row,SMILES,Activity
1,CCc1nc(N)nc(N)c1C#CC(C)c1ccc(-c2ccc(O)cc2)cc1OC (stereo unspecified),inactive

# Tested on: Candida albicans
# Experiment: Antifungal activity against Candida albicans after 24 hrs by assay
# Settings: not given
row,SMILES,MIC
1,CCc1nc(N)nc(N)c1C#CC(C)c1ccc(-c2ccc(N(C)C)cc2)cc1OC (stereo unspecified),inactive
2,CCc1nc(N)nc(N)c1C#CC(C)c1ccc(-c2ccc(OC(N)=O)cc2)cc1OC (stereo unspecified),inactive

# Tested on: Nakaseomyces glabratus
# Experiment: Antifungal activity against Candida glabrata NCCLS84 after 24 hrs by Alamar Blue assay
# Settings: NCCLS84, 24 h
row,SMILES,MIC [µg/mL]
1,CCc1nc(N)nc(N)c1C#CC(C)c1ccc(-c2ccccc2)cc1 (stereo unspecified),3.1
2,CCc1nc(N)nc(N)c1C#CC(C)c1ccc(-c2ccccc2)cc1OC (stereo unspecified),1.6
3,COc1cc(-c2ccccc2)ccc1C(C)C#Cc1c(C)nc(N)nc1N (stereo unspecified),0.39
4,CCc1nc(N)nc(N)c1C#CC(C)c1ccc(-c2ccncc2)cc1OC (stereo unspecified),0.78
5,CCc1nc(N)nc(N)c1C#CC(C)c1ccc(-c2ccc(F)cc2)cc1OC (stereo unspecified),7.5
6,CCc1nc(N)nc(N)c1C#CC(C)c1cnc(-c2ccccc2)nc1 (stereo unspecified),0.78
7,CCc1nc(N)nc(N)c1C#CC(C)c1ccc(-c2ccc(C)cc2)nc1 (stereo unspecified),0.2
8,CCc1nc(N)nc(N)c1C#CC(C)c1ccc(-c2ccc(C)cc2)cc1OC (stereo unspecified),1.6
9,COc1cc(C(C)C#Cc2c(C)nc(N)nc2N)ccc1-c1ccccc1 (stereo unspecified),0.78
10,CCc1nc(N)nc(N)c1C#CC(C)c1cc(OC)cc(-c2ccncc2)c1 (stereo unspecified),1.3
11,CCc1nc(N)nc(N)c1C#CC(C)c1ccc(-c2ccccc2)nc1 (stereo unspecified),0.78
12,COc1cc(C(C)C#Cc2c(C)nc(N)nc2N)c(OC)cc1-c1ccccc1 (stereo unspecified),1.6

# Tested on: Candida albicans
# Experiment: Antifungal activity against Candida albicans after 24 hrs by assay in presence of 0.01% Triton X-100
# Settings: not given
MIC [µg/mL],SMILES,Activity
–,CCc1nc(N)nc(N)c1C#CC(C)c1ccc(-c2ccc(C)cc2)nc1 (stereo unspecified),Active
6.25,CCc1nc(N)nc(N)c1C#CC(C)c1cc(OC)cc(-c2ccncc2)c1 (stereo unspecified),–
